Test results taken from ChEMBL document CHEMBL1250442, “Inhibiting gene expression at transcription start sites in chromosomal DNA with antigene RNAs” (Nat Chem Biol, 2005).
Activity calls are given as the source filed them. No cut-off for these calls is given here.

Legend:
T47D [1] = experiment: Inhibition of PR-A gene expression in human T47D cells at 25 nM by syber green assay; assay type: functional
In short: (§1)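 T47D cells plated at 80,000/well without antibiotics two days before Oligofectamine transfection with agRNA duplex (25 or 100 nM final); medium changed at 24 h, harvest day 5 unless stated otherwise. TRIzol total RNA; PR mRNA by real-time PCR with SYBR Green: 50 °C 2 min, 95 °C 10 min, 40 cycles 95 °C 15 s/60 °C 1 min.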

T47D [2] = experiment: Inhibition of PR-B gene expression in human T47D cells at 25 nM by syber green assay; assay type: functional; in short: as §1
T47D [3] = experiment: Inhibition of PR-A gene expression in human T47D cells at 25 nM by syber green assay in presence of 10 nM estradiol; assay type: functional, cell-based
T47D [4] = experiment: Inhibition of PR-B gene expression in human T47D cells at 25 nM by syber green assay in presence of 10 nM estradiol; assay type: functional, cell-based
T47D [5] = experiment: Inhibition of PR-A mRNA gene expression in human T47D cells at 100 nM by syber green assay; assay type: functional; in short: as §1
T47D [6] = experiment: Inhibition of PR-B mRNA gene expression in human T47D cells at 100 nM by syber green assay; assay type: functional
In short: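 T47D cells in RPMI-1640 with 10% FBS, NEAA, insulin, 37 °C, 5% CO2. Plated two days before transfection without antibiotics. Oligofectamine-mediated duplex RNA transfection at 100 nM final, medium changed at 24 h, harvest five days post-transfection. Total RNA extracted with TRIzol. hPR mRNA quantified by SYBR Green qPCR: 50 °C 2 min, 95 °C 10 min, then 40 cycles of 95 °C 15 s / 60 °C 1 min.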

T47D [7] = experiment: Effect of DNA methylation at (-112) CpG site near PR-B transcription start site (-13) in human T47D cells by sodium bisulfite sequencing analysis; assay type: functional, cell-based
In short: (§2)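 T47D cells (RPMI-1640, 10% FBS, NEAA, insulin; 37 °C, 5% CO2) transfected with agRNA duplexes via Oligofectamine, medium changed at 24 h. Genomic DNA bisulphite-treated, regions around AR and hPR-B start sites PCR-amplified (HotStarTaq, 100 ng treated DNA), gel-purified, TOPO TA cloned; 5–15 colonies per plate miniprepped and sequenced.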

T47D [8] = experiment: Effect of DNA methylation at (-75) CpG site near PR-B transcription start site (-13) in human T47D cells by sodium bisulfite sequencing analysis; assay type: functional, cell-based; in short: as §2
T47D [9] = experiment: Effect of DNA methylation at (-46) CpG site near PR-B transcription start site (-13) in human T47D cells by sodium bisulfite sequencing analysis; assay type: functional, cell-based; in short: as §2
T47D [10] = experiment: Effect of DNA methylation at (-23) CpG site near PR-B transcription start site (-13) in human T47D cells by sodium bisulfite sequencing analysis; assay type: functional, cell-based; in short: as §2
T47D [11] = experiment: Effect of DNA methylation at (+20) CpG site near PR-B transcription start site (-13) in human T47D cells by sodium bisulfite sequencing analysis; assay type: functional, cell-based
In short: (§3)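 T47D cells grown in RPMI-1640 with 10% FBS, 0.5% NEAA, insulin and P/S at 37 °C, 5% CO2. They were plated at 80,000 cells/well 2 days before lipid transfection with 25 nM or 100 nM duplex, with medium changed at 24 h. Cells were harvested 5 days post-transfection. 100 ng bisulfite-treated DNA was PCR-amplified, and products were TA-cloned. 5–15 colonies per plate were sequenced.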

T47D [12] = experiment: Effect of DNA methylation at (+45) CpG site near PR-B transcription start site (-13) in human T47D cells by sodium bisulfite sequencing analysis; assay type: functional, cell-based; in short: as §2
T47D [13] = experiment: Effect of DNA methylation at (+107) CpG site near PR-B transcription start site (-13) in human T47D cells by sodium bisulfite sequencing analysis; assay type: functional, cell-based; in short: as §3
T47D [14] = experiment: Effect of DNA methylation at (+112) CpG site near PR-B transcription start site (-13) in human T47D cells by sodium bisulfite sequencing analysis; assay type: functional, cell-based; in short: as §3
T47D [15] = experiment: Effect of DNA methylation at (+125) CpG site near PR-B transcription start site (-13) in human T47D cells by sodium bisulfite sequencing analysis; assay type: functional, cell-based; in short: as §3
T47D [16] = experiment: Effect of DNA methylation at (+149) CpG site near PR-B transcription start site (-13) in human T47D cells by sodium bisulfite sequencing analysis; assay type: functional, cell-based; in short: as §3
T47D [17] = experiment: Effect of DNA methylation at (+162) CpG site near PR-B transcription start site (-13) in human T47D cells by sodium bisulfite sequencing analysis; assay type: functional, cell-based; in short: as §3
T47D [18] = experiment: Effect of DNA methylation at (+166) CpG site near PR-B transcription start site (-13) in human T47D cells by sodium bisulfite sequencing analysis; assay type: functional, cell-based; in short: as §3
T47D [19] = experiment: Effect of DNA methylation at (+173) CpG site near PR-B transcription start site (-13) in human T47D cells by sodium bisulfite sequencing analysis; assay type: functional, cell-based; in short: as §3
T47D [20] = experiment: Effect of DNA methylation at (+190) CpG site near PR-B transcription start site (-13) in human T47D cells by sodium bisulfite sequencing analysis; assay type: functional, cell-based; in short: as §3
T47D [21] = experiment: Effect of DNA methylation at (+216) CpG site near PR-B transcription start site (-13) in human T47D cells by sodium bisulfite sequencing analysis; assay type: functional, cell-based; in short: as §3
T47D [22] = experiment: Effect of DNA methylation at (+225) CpG site near PR-B transcription start site (-13) in human T47D cells by sodium bisulfite sequencing analysis; assay type: functional, cell-based; in short: as §3
T47D [23] = experiment: Effect of DNA methylation at (+267) CpG site near PR-B transcription start site (-13) in human T47D cells by sodium bisulfite sequencing analysis; assay type: functional, cell-based; in short: as §3
T47D [24] = experiment: Effect of DNA methylation at (+295) CpG site near PR-B transcription start site (-13) in human T47D cells by sodium bisulfite sequencing analysis; assay type: functional, cell-based; in short: as §3
T47D [25] = experiment: Effect of DNA methylation at (+319) CpG site near PR-B transcription start site (-13) in human T47D cells by sodium bisulfite sequencing analysis; assay type: functional, cell-based; in short: as §3
T47D [26] = experiment: Effect of DNA methylation at (+335) CpG site near PR-B transcription start site (-13) in human T47D cells by sodium bisulfite sequencing analysis; assay type: functional, cell-based; in short: as §3
T47D [27] = experiment: Effect of DNA methylation at (+337) CpG site near PR-B transcription start site (-13) in human T47D cells by sodium bisulfite sequencing analysis; assay type: functional, cell-based; in short: as §3
T47D [28] = experiment: Effect of DNA methylation at (+353) CpG site near PR-B transcription start site (-13) in human T47D cells by sodium bisulfite sequencing analysis; assay type: functional, cell-based; in short: as §3
T47D [29] = experiment: Effect of DNA methylation at (+356) CpG site near PR-B transcription start site (-13) in human T47D cells by sodium bisulfite sequencing analysis; assay type: functional, cell-based; in short: as §3
T47D [30] = experiment: Effect of DNA methylation at (+362) CpG site near PR-B transcription start site (-13) in human T47D cells by sodium bisulfite sequencing analysis; assay type: functional, cell-based; in short: as §3
T47D [31] = experiment: Effect of DNA methylation at (+379) CpG site near PR-B transcription start site (-13) in human T47D cells by sodium bisulfite sequencing analysis; assay type: functional, cell-based; in short: as §3
T47D [32] = experiment: Effect of DNA methylation at (+398) CpG site near PR-B transcription start site (-13) in human T47D cells by sodium bisulfite sequencing analysis; assay type: functional, cell-based; in short: as §3
T47D [33] = experiment: Effect of DNA methylation at (+41) CpG site near PR-B transcription start site (-13) in human T47D cells by sodium bisulfite sequencing analysis; assay type: functional, cell-based; in short: as §3

## Cc1cn(CC(=O)N(CCNC(=O)CN(CCNC(=O)CN(CCNC(=O)CN(CCNC(=O)CN(CCNC(=O)CN(CCNC(=O)CN(CCNC(=O)CN(CCNC(=O)CN(CCNC(=O)CN(CCNC(=O)CN(CCNC(=O)CN(CCNC(=O)CN(CCNC(=O)CN(CCNC(=O)CN(CCNC(=O)CN(CCNC(=O)CN(CCNC(=O)CN(CCNC(=O)CN(CCNC(=O)CN(CCNC(=O)CN)C(=O)Cn2cnc3c(N)ncnc32)C(=O)Cn2cnc3c(N)ncnc32)C(=O)Cn2cnc3c(=O)[nH]c(N)nc32)C(=O)Cn2ccc(N)nc2=O)C(=O)Cn2ccc(=O)[nH]c2=O)C(=O)Cn2cnc3c(=O)[nH]c(N)nc32)C(=O)Cn2ccc(=O)[nH]c2=O)C(=O)Cn2ccc(N)nc2=O)C(=O)Cn2ccc(=O)[nH]c2=O)C(=O)Cn2cnc3c(=O)[nH]c(N)nc32)C(=O)Cn2cnc3c(=O)[nH]c(N)nc32)C(=O)Cn2ccc(N)nc2=O)C(=O)Cn2ccc(N)nc2=O)C(=O)Cn2cnc3c(N)ncnc32)C(=O)Cn2cnc3c(=O)[nH]c(N)nc32)C(=O)Cn2ccc(=O)[nH]c2=O)C(=O)Cn2ccc(N)nc2=O)C(=O)Cn2ccc(N)nc2=O)C(=O)Cn2cnc3c(N)ncnc32)CC(=O)NCCN(CC(=O)NCC(=O)O)C(=O)Cn2cc(C)c(=O)[nH]c2=O)c(=O)[nH]c1=O
T47D [1]
  inhibition at 0.025 µM: 72%
T47D [2]
  inhibition at 0.025 µM: 80%
T47D [3]
  inhibition: Active
T47D [4]
  inhibition: Active
T47D [5]
  inhibition at 0.1 µM: 100%
T47D [6]
  inhibition at 0.1 µM: 100%
T47D [7]
  Activity: inactive
T47D [8]
  Activity: inactive
T47D [9]
  Activity: inactive
T47D [10]
  Activity: inactive
T47D [11]
  Activity: inactive
T47D [12]
  Activity: inactive
T47D [13]
  Activity: inactive
T47D [14]
  Activity: inactive
T47D [15]
  Activity: inactive
T47D [16]
  Activity: inactive
T47D [17]
  Activity: inactive
T47D [18]
  Activity: inactive
T47D [19]
  Activity: inactive
T47D [20]
  Activity: inactive
T47D [21]
  Activity: inactive
T47D [22]
  Activity: inactive
T47D [23]
  Activity: inactive
T47D [24]
  Activity: inactive
T47D [25]
  Activity: inactive
T47D [26]
  Activity: inactive
T47D [27]
  Activity: inactive
T47D [28]
  Activity: inactive
T47D [29]
  Activity: inactive
T47D [30]
  Activity: inactive
T47D [31]
  Activity: inactive
T47D [32]
  Activity: inactive
T47D [33]
  Activity: inactive
